{
  "source": "paper PMC9278990",
  "about": "(Nature structural & molecular biology, 2021)",
  "key": {"FLCN–LDHA complex": {"tested_on": "FLCN–LDHA complex", "test": "FLCN-LDHA complex disruption in HEK293", "type": "cell-based, human", "conditions": "HEK293, exogenous addition, 6 h; n=3", "procedure,_shortened": "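HEK293 cells were given exogenous lactate or pyruvate for 6 h. Lysates underwent anti-FLCN IP (antibody 1 h, then protein G agarose 2 h, 4 °C), four washes in lysis buffer, Laemmli elution and immunoblotting alongside whole-cell extracts. Three independent experiments.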"}, "LDHA [1]": {"tested_on": "LDHA", "test": "Fluorescence polarization anisotropy binding to LDHA", "design": "species or system human", "conditions": "rhodamine B-labeled peptide, pH 7.2, 30 min on ice, n = 3"}, "pTyr10-LDHA": {"tested_on": "pTyr10-LDHA", "test": "LDHA activity", "type": "cell-based, human", "conditions": "rhodamine B-labeled peptides, pTyr10-LDHA normalized to NT; n=3", "procedure,_shortened": "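HEK293 cells were treated with 1 μM rhodamine B-labeled peptides for 2 h. Whole-cell lysates were immunoblotted for pTyr10-LDHA, and band density was expressed as fold change versus untreated cells. n = 3.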"}, "dimeric LDHA": {"tested_on": "dimeric LDHA", "test": "LDHA activity, predominantly dimeric LDHA", "type": "biochemical, human", "conditions": "LDHA 10 ng/μl (predominantly dimeric), increasing amounts of FLCN protein or FLCN-10; n=3"}, "LDHA [2]": {"tested_on": "LDHA", "test": "LDHA kinetics and inhibition assay", "type": "biochemical, human", "conditions": "n = 3; for potency as compared to LDHA inhibitor FX11: 2 nM FLCN or 100 nM FLCN-10 versus 60 μM FX11, pH 7.0, 2 mM pyruvate; for mode of LDHA inhibition: 50 mM Tris-HCl pH 7.0, 2 mM pyruvate, varied NADH, 2 nM FLCN or 100 nM FLCN-10", "procedure,_shortened": "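Reactions contained 50 mM Tris-HCl pH 7.0, 2 mM pyruvate and varied NADH, with test protein (2 nM), test peptide (100 nM) or reference inhibitor FX11 (60 μM). Triplicates, ≥2 independent assays. IC50 came from curve fitting; Ki came from Lineweaver–Burk analysis and IC50-to-Ki conversion.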"}, "LDHA [3]": {"tested_on": "LDHA", "test": "Cibacron Blue-agarose pulldown of LDHA", "type": "binding, human", "conditions": "HEK293 cells overexpressing FLCN; Cibacron blue agarose 1 h at 4 °C; n=3", "procedure,_shortened": "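Lysates of HEK293 cells expressing empty vector or FLCN-FLAG were incubated with Cibacron Blue agarose for 1 h at 4 °C. LDHA was immunoblotted and the pulldown:input ratio was normalized to vector.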"}, "LDHA [4]": {"tested_on": "LDHA", "test": "Native PAGE of LDHA oligomers", "design": "species or system human", "procedure,_shortened": "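HEK293 cells were transiently transfected with pcDNA3 constructs (TransIT-2020) for 24 h and lysed. Lysates were mixed with non-denaturing loading buffer (250 mM Tris-HCl pH 6.8, 30% glycerol, 0.05% bromophenol blue; 5× stock) for 5 min at room temperature. Samples were resolved on Tris-HCl gels in native running buffer (25 mM Tris, 192 mM glycine).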"}, "UOK257 cells": {"tested_on": "UOK257 cells", "test": "Extracellular acidification rate", "type": "cell-based, human", "conditions": "n = 8", "procedure,_shortened": "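UOK257 cells were transfected at 50% confluency in 100-mm dishes (24 h), or left untransfected for peptide treatment. Cells were seeded at 1 × 10^5 per well 24 h before assay and treated immediately before measurement (peptide, 2 h). ECAR was read by Seahorse XF glycolytic stress test. Transfection n = 8, peptide n = 4 independent samples.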"}, "LDHA [5]": {"tested_on": "LDHA", "test": "Co-immunoprecipitation of FLCN with LDHA", "type": "binding, human", "conditions": "expressed in HEK293 cells, FLAG IP, immunoblot", "procedure,_shortened": "(§1)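 Lysates came from transfected HEK293 cells (24 h post-transfection) or, for endogenous FLCN IP, from LDHA or LDHB knockout HAP1 cells. Capture used anti-FLAG or anti-HA agarose (2 h, 4 °C) or anti-LDHA/anti-FLCN antibody (1 h) followed by protein G agarose (2 h, 4 °C). Beads were washed four times in NP40 lysis buffer, eluted in Laemmli buffer and immunoblotted.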"}, "LDHB": {"tested_on": "LDHB", "test": "Co-immunoprecipitation of FLCN with LDHB", "type": "binding, human", "conditions": "HEK293 cells, LDHB-FLAG IP; HAP1 cells", "procedure,_shortened": "as §1"}, "ccRCC cells": {"tested_on": "ccRCC cells", "test": "Apoptosis in ccRCC cells on FLCN overexpression", "type": "cell-based, human", "conditions": "786-O, Caki-1 and Caki-2, FLAG-tagged FLCN, immunoblot"}, "[6]": {"tested_on": "LDHA/LDHB chimeric constructs", "test": "Co-IP of FLCN with LDHA/LDHB chimeric constructs", "type": "binding, human", "conditions": "HEK293, co-IP"}, "LDH": {"tested_on": "LDH", "conditions": "UOK257 lysates, 2 μg plasmid; n = 3"}, "[7]": {"conditions": "overexpression of FLCN in HEK293, native PAGE"}},
  "note": "“Also recorded” adds a separate entry of the source. No end group written: not given here.",
  "data": [
    {"compound": "CC(O)C(=O)O", "note": "(centres unmarked) [lactate]", "values": [
      {"measurement": "effect on FLCN–LDHA complex", "setting": "FLCN–LDHA complex", "result": "much milder effect on dissociation of LDHA from FLCN"}
    ]},
    {"compound": "CC(=O)C(=O)O", "note": "[pyruvate]", "values": [
      {"measurement": "effect on FLCN–LDHA complex", "setting": "FLCN–LDHA complex", "result": "disruption of the FLCN–LDHA complex"}
    ]},
    {"compound": "FLCN-1: peptide derived from aa 220–230 of FLCN (QRMNTAFTPFL; also: rhodamine B label (position not given here))", "values": [
      {"measurement": "binding to LDHA (in words)", "setting": "LDHA [1]", "result": "bound tightly to LDHA"},
      {"measurement": "LDHA activity in HEK293 cells", "setting": "pTyr10-LDHA", "result": "effectively reduced LDHA activity"}
    ]},
    {"compound": "FLCN-10: decapeptide derived from the FLCN loop region; aa 219–228 (AQRMNTAFTP; also: rhodamine B label (position not given here))", "values": [
      {"measurement": "binding to LDHA (in words)", "setting": "LDHA [1]", "result": "greatly enhanced binding"},
      {"measurement": "inhibition of dimeric LDHA", "setting": "dimeric LDHA", "result": "effectively inhibit dimeric"},
      {"measurement": "potency as compared to LDHA inhibitor FX11", "setting": "LDHA [2]", "result": "greatly improved potency"},
      {"measurement": "mode of LDHA inhibition", "setting": "LDHA [2]", "result": "uncompetitively inhibits LDHA"}
    ]},
    {"compound": "folliculin [FLCN]", "values": [
      {"measurement": "LDHA binding to Cib-agarose", "setting": "LDHA [3]", "result": "greatly diminished"},
      {"measurement": "preference for LDHA oligomeric state", "setting": "LDHA [4]; dimer compared to tetramer", "result": "prefers binding to the less active LDHA dimer"},
      {"measurement": "effect on large oligomeric complexes of LDHA", "setting": "LDHA [4]; [7]", "result": "decrease in large oligomeric complexes of LDHA"},
      {"measurement": "formation of dimeric LDHA species (70 kDa)", "setting": "LDHA [4]; [7]", "result": "induces formation of a dimeric LDHA species"},
      {"measurement": "ECAR, transfection of 2 μg plasmid", "setting": "UOK257 cells; UOK257, 2 μg transfection", "result": "little effect"},
      {"measurement": "ECAR, transfection of 8 μg plasmid", "setting": "UOK257 cells; UOK257, 8 μg transfection", "result": "reduced ECAR to a similar level as the FLCN-replaced control cell line"},
      {"measurement": "binding to LDHA (co-IP)", "setting": "LDHA [5]", "result": "specifically bound to LDHA"},
      {"measurement": "binding to LDHB (co-IP)", "setting": "LDHB", "result": "no interaction with LDHB was detected"},
      {"measurement": "apoptosis in ccRCC on overexpression", "setting": "ccRCC cells", "result": "induced apoptosis in ccRCC cells"},
      {"measurement": "inhibition of dimeric LDHA", "setting": "dimeric LDHA", "result": "effectively inhibit dimeric"},
      {"measurement": "potency as compared to LDHA inhibitor FX11", "setting": "LDHA [2]", "result": "greatly improved potency"},
      {"measurement": "mode of LDHA inhibition", "setting": "LDHA [2]", "result": "uncompetitively inhibits LDHA; also recorded: uncompetitive inhibitor of LDHA"},
      {"measurement": "binding to LDHA with both domains (NC) replaced by LDHB", "setting": "[6]; NC chimeric construct", "result": "completely abrogated FLCN interaction"},
      {"measurement": "binding to LDHA with LDHB N domain or C domain individually", "setting": "[6]; chimeric constructs (first 22 / last 38 amino acids swapped)", "result": "preserved binding"},
      {"measurement": "LDH activity after transfection of 2 μg", "setting": "LDH", "result": "~ 77%"}
    ]}
  ]
}
